Test results as given in ChEMBL document CHEMBL4373735, “N-alkyl-hydroxybenzoyl anilide hydroxamates as dual inhibitors of HDAC and HSP90, downregulating IFN-γ induced PD-L1 expression” (Eur J Med Chem, 2020).
Active and inactive are the calls of the source. The calls are words filed in the database; no cut-off is given here.

Assays:
[1] = biological target: Protein deacetylase HDAC6 (Homo sapiens, UniProt Q9UBN7); assay: Inhibition of recombinant human N-terminal GST-tagged HDAC6 (1 to 1125 residues) expressed in baculovirus infected insect cells using RHK-K(Ac)-AMC as substrate after 90 mins by fluorimetry analysis
Sequence of Protein deacetylase HDAC6 (Q9UBN7 whole entry, the tested form may be a part, canonical isoform): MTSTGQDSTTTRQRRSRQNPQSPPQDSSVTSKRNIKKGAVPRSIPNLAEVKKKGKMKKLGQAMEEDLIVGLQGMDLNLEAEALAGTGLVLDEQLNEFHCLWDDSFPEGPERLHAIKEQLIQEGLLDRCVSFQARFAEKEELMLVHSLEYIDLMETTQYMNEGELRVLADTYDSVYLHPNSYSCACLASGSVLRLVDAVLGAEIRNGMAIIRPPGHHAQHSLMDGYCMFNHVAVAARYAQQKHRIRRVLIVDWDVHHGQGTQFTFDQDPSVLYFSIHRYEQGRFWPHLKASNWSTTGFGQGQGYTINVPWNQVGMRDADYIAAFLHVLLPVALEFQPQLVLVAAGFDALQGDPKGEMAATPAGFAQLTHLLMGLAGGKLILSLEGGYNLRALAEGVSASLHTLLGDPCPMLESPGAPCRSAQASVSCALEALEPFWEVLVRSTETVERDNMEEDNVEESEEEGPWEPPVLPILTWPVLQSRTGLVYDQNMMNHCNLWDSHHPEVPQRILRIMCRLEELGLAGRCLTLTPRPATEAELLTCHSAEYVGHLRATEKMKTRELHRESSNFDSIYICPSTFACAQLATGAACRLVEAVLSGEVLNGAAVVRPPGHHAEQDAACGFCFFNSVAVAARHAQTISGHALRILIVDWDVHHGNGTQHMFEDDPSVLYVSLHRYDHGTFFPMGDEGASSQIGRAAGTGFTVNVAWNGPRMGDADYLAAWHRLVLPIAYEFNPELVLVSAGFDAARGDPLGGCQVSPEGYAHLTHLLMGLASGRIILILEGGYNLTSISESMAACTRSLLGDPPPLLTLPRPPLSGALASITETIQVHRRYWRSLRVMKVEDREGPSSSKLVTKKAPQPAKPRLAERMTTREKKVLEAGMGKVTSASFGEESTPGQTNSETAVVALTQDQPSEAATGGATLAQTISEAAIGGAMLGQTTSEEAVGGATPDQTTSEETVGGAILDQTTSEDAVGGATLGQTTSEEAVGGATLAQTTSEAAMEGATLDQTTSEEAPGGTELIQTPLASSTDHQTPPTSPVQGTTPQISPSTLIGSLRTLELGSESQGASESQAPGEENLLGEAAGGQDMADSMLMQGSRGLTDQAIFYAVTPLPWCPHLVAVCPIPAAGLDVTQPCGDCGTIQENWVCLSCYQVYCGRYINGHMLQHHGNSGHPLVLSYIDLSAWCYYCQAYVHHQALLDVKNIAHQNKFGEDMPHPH
How it was run: (§1)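 Isoform assays run by an outside contractor. […] Trichostatin A tested in parallel the same way as control.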

NCI-H1975 [2] = assay: Inhibition of IFNgamma-induced PD-L1 expression in human NCI-H1975 cells assessed as reduction in PD-L1 expression incubated for 48 hrs by Western blot analysis; assay type: functional, cell-based
How it was run: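 H1975 cells exposed to IFN-γ 20 ng/ml alone or together with compound at the indicated concentrations for 48 h. Lysates run on 10% reducing SDS-PAGE and transferred to nitrocellulose. Blocked in 5% milk/PBST, probed with mouse anti-PD-L1 for 1 h, HRP goat anti-mouse detected by ECL. β-actin used as loading control.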

[3] = biological target: NAD-dependent protein deacetylase sirtuin-1 (Homo sapiens, UniProt Q96EB6); assay: Inhibition of human recombinant N-terminal His-tagged SIRT1 (1 to 747 residues) expressed in Escherichia coli using Ac-RHK-K(Ac)-AMC as substrate after 30 mins in presence of NAD+ by fluorimetry analysis; how it was run: as §1
HCT-116 = assay: cells; assay type: functional; settings: Homo sapiens, HCT-116, 48 h
[4] = biological target: T1, Heat shock protein HSP90 (Homo sapiens) (UniProt P07900+P08238); assay: Inhibition of HSP90 in human H1975 cells assessed as induction of HSP70 expression by Western blot analysis; assay type: cell-based
How it was run: (§2)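 H1975 cells given DMSO or 0.1-3 μM compound for 24 h, or 1 μM for varying times. HSP70 and HSP90 client proteins detected by Western blot of whole-cell lysates, with GAPDH as internal control. Repeated in at least three independent experiments.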

Histone deacetylase 8 = Histone deacetylase 8 (Homo sapiens, UniProt Q9BY41); assay: Inhibition of recombinant C-terminal His-fusion tagged and N-terminal Streptavidin2-tagged human HDAC8 (1 to 377 residues) expressed in insect cells using RHK-K(Ac)-AMC as substrate after 60 mins by fluorescence assay; how it was run: as §1
Sequence of Histone deacetylase 8 (Q9BY41 whole entry, the tested form may be a part): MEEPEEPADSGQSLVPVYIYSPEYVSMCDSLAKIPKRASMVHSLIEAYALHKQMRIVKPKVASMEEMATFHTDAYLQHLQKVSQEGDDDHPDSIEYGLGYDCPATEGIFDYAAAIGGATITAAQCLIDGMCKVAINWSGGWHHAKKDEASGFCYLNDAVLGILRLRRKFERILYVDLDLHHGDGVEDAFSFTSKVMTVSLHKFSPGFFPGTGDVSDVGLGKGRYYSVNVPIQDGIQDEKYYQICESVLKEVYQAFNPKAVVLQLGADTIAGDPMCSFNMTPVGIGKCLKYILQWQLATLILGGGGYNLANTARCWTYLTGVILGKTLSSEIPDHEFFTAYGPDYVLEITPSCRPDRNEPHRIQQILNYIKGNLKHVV

[5] = biological target: Histone deacetylase (Homo sapiens) (UniProt Q13547+O15379+Q9UBN7+Q92769+Q9UQL6+Q8WUI4+Q9BY41+Q96DB2+P56524+Q9UKV0+Q969S8); assay: Inhibition of HDAC in human H1975 cells assessed as Histone H3 acetylation after 24 hrs by Western blot analysis; assay type: cell-based
How it was run: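 Whole-cell lysates from H1975 cells after 24 h culture with compound at the indicated concentrations. Acetylated α-tubulin and acetylated histone H3 detected by immunoblot: SDS-PAGE, PVDF transfer, primary antibody overnight at 4°C, HRP secondary, ECL. Repeated at least three times.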

Histone deacetylase 11 = Histone deacetylase 11 (Homo sapiens, UniProt Q96DB2); assay: Inhibition of human recombinant N-terminal Streptavidin2-tagged HDAC11 (1 to 347 residues) expressed in baculovirus infected insect cells using Boc-Lys(TFA)-AMC as substrate after 60 mins by fluorescence assay; how it was run: as §1
Sequence of Histone deacetylase 11 (Q96DB2 whole entry, the tested form may be a part): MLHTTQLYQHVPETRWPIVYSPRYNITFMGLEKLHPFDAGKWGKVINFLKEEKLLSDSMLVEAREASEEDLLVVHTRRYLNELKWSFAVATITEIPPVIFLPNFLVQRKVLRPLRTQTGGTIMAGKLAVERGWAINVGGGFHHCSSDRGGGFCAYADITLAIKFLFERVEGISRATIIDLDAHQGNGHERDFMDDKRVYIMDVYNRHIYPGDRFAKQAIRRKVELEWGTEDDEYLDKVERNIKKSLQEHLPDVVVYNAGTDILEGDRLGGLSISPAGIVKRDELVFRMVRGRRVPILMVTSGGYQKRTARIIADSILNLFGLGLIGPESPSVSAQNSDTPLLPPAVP

NCI-H1975 [6] = assay: Cell cycle arrest in human NCI-H1975 cells assessed as increase in accumulation at sub-G1 phase at 0.1 to 3 uM after 48 hrs by propidium iodide/RNase staining based FACScan flow cytometry analysis; assay type: functional
How it was run: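 H1975 cells seeded at 2.5×10^5/well, left overnight, then exposed to DMSO or compound at several concentrations for 48 h. Washed in PBS, fixed in ice-cold 70% ethanol at -20 °C overnight, stained with propidium iodide 80 ug/ml plus 0.1% Triton X-100 and RNase A 100 ug/ml in PBS. DNA content read by FACScan.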

Histone deacetylase 7 = Histone deacetylase 7 (Homo sapiens, UniProt Q8WUI4); assay: Inhibition of recombinant human N-terminal GST-tagged HDAC7 (518 to 991 residues) expressed in baculovirus infected insect cells using Boc-K(Ac)-AMC as substrate after 90 mins by fluorimetry analysis; how it was run: as §1
Sequence of Histone deacetylase 7 (Q8WUI4 whole entry, the tested form may be a part): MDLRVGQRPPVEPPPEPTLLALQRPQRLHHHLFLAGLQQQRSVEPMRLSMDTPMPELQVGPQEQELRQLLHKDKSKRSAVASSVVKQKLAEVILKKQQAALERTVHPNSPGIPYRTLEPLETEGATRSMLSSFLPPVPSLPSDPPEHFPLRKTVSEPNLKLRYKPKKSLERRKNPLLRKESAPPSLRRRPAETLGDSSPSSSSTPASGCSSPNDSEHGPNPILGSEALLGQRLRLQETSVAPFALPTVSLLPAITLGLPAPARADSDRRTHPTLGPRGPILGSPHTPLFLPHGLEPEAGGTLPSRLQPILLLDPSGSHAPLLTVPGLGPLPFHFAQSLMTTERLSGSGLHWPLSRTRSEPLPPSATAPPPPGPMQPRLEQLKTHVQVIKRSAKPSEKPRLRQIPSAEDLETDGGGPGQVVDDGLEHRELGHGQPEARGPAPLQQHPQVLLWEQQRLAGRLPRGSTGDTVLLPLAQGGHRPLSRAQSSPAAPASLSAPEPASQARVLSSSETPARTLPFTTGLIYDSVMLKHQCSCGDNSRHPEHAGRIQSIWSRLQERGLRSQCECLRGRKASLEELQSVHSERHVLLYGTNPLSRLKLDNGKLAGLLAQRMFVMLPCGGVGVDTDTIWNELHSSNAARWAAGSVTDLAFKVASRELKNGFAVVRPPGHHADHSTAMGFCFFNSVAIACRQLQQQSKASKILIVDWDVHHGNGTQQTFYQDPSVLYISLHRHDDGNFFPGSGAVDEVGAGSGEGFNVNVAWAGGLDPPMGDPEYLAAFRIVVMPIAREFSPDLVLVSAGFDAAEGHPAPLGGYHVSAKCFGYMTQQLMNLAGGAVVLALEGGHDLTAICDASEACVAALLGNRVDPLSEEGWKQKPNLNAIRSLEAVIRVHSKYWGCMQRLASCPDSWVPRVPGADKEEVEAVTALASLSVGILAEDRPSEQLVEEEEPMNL

Histone deacetylase = assay type: cell-based, Homo sapiens; settings: hela
[7] = biological target: T1, Heat shock protein HSP90 (Homo sapiens); assay: Inhibition of HSP90 in human H1975 cells assessed as downregulation of EGFR protein level by Western blot analysis; assay type: cell-based; how it was run: as §2
A549 = assay: Antiproliferative activity against human A549 cells assessed as cell growth inhibition after 48 hrs by sulforhodamine B assay; assay type: functional; settings: Homo sapiens, A549, 48 h
How it was run: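 Cells seeded at 5000/well overnight; baseline plate fixed with 10% TCA at time of compound addition (T0). Treated with DMSO or graded doses for 48 h, fixed with 10% TCA, stained with 0.4% (w/v) SRB in 1% acetic acid, washed with 1% acetic acid, dye solubilised in 10 mM Trizma base, absorbance at 515 nm. GI50 from T0-corrected growth; at least three independent experiments, SD reported.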

NCI-H1975 [8] = assay: Induction of apoptosis in human NCI-H1975 cells assessed as activation of caspase 3 at 0.1 to 3 uM measured after 48 hrs immunoblot analysis; assay type: functional, cell-based
How it was run: (§3)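 H1975 cells cultured with compound at the indicated concentrations for 48 h, then immunoblotted with the indicated antibodies. Lysis buffer was ice-cold RIPA-type with phosphatase and protease inhibitors, 30 min on ice. Proteins separated on 8-15% SDS-PAGE, transferred to PVDF, primary antibody overnight at 4°C, HRP secondary 1 h at room temperature, ECL detection.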

[9] = biological target: Polyamine deacetylase HDAC10 (Homo sapiens, UniProt Q969S8); assay: Inhibition of human HDAC10 using fluorescent-labelled p53 residues 379 to 382 (RHKKAc) peptide as substrate by fluorescence assay; how it was run: as §1
Sequence of Polyamine deacetylase HDAC10 (Q969S8 whole entry, the tested form may be a part): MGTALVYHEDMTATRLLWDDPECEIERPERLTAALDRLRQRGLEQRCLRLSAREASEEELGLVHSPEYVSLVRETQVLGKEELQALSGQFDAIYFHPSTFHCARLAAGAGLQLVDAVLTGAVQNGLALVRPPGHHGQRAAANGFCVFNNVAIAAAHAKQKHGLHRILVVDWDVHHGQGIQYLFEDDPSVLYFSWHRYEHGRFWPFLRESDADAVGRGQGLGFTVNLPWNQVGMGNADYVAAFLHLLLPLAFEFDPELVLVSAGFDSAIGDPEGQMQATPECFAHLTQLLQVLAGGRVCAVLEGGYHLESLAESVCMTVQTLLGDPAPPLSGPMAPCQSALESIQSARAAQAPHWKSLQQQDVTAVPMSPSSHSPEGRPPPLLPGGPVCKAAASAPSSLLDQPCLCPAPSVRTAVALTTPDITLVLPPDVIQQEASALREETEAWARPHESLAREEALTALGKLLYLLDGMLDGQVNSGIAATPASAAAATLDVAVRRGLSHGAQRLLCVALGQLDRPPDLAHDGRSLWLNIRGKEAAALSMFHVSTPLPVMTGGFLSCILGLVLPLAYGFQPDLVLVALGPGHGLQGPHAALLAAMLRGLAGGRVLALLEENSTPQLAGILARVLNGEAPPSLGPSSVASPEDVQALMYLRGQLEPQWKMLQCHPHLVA

[10] = biological target: T1, Heat shock protein HSP90 (Homo sapiens); assay: Inhibition of HSP90 in human H1975 cells assessed as downregulation of FAK protein level by Western blot analysis; assay type: cell-based; how it was run: as §2
NCI-H1975 [11] = assay: cells; assay type: functional; settings: Homo sapiens, NCI-H1975, 48 h
NCI-H1975 [12] = assay: Inhibition of PD-L1 cell surface expression in IFNgamma-stimulated human NCI-H1975 cells at 0.74 uM after 48 hrs by FITC staining based FACScan flow cytometry analysis; assay type: functional
How it was run: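 Cells seeded at 3.2×10^5/well and treated with IFN-γ 20 ng/ml with or without compound for 48 h. Then 3×10^5 cells stained with mouse anti-PD-L1 5 µg/ml for 1 h, followed by FITC goat anti-mouse IgG for 1 h, in PBS/0.05% BSA. FITC mean fluorescence intensity measured by FACScan and expressed relative to untreated cells. Mean ± S.D. of three independent experiments.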

NCI-H1975 [13] = assay: Induction of apoptosis in human NCI-H1975 cells assessed as activation of caspase 8 at 0.1 to 3 uM measured after 48 hrs immunoblot analysis; assay type: functional, cell-based; how it was run: as §3
Histone deacetylase 4 = Histone deacetylase 4 (Homo sapiens, UniProt P56524); assay: Inhibition of recombinant N-terminal GST-tagged and C-terminal His-tagged human HDAC4 expressed in baculovirus infected insect cells using RHK-K(Ac)-AMC as substrate after 60 mins by fluorimetry analysis; how it was run: as §1
Sequence of Histone deacetylase 4 (P56524 whole entry): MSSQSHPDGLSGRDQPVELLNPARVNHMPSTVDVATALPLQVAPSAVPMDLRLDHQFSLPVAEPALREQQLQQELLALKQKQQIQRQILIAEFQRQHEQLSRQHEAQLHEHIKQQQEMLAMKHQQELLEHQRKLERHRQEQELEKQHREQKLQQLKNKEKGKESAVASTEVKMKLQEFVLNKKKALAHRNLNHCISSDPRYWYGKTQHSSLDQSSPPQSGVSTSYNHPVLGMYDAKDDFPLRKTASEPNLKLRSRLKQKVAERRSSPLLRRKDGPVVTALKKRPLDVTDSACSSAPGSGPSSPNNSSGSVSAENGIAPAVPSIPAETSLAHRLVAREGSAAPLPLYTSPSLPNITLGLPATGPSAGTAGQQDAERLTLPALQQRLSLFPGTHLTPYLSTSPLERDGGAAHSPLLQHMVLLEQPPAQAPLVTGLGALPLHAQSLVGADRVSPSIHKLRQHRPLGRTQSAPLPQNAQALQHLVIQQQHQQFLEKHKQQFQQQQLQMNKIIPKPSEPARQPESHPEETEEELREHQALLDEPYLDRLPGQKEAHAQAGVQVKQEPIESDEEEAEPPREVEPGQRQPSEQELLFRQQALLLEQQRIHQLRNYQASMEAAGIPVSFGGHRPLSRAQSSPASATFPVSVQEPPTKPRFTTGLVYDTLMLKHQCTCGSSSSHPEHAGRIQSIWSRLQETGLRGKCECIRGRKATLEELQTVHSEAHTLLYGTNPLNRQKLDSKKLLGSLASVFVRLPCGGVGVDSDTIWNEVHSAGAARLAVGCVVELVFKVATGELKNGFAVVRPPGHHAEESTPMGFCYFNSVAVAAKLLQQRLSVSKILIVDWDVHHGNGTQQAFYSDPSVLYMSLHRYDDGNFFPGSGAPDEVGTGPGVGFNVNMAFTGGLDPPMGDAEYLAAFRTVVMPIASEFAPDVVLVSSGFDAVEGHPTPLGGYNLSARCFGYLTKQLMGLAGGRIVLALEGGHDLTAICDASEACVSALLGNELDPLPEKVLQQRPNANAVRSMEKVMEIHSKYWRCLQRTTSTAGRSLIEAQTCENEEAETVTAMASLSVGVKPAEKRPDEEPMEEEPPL

NCI-H1975 [14] = assay: Induction of apoptosis in human NCI-H1975 cells assessed as activation of PARP at 0.1 to 3 uM measured after 48 hrs immunoblot analysis; assay type: functional, cell-based; how it was run: as §3

Compound | IC50 [1] [nM] | inhibition (NCI-H1975 [2]) | IC50 [3] [nM] | GI50 (HCT-116) [nM] | inhibition [4] | IC50 (Histone deacetylase 8) [nM] | inhibition [5] | IC50 (Histone deacetylase 11) [nM] | Activity (NCI-H1975 [6]) | IC50 (Histone deacetylase 7) [nM] | IC50 (Histone deacetylase) [nM] | inhibition [7] | GI50 (A549) [nM] | Activity (NCI-H1975 [8]) | IC50 [9] [nM] | inhibition [10] | GI50 (NCI-H1975 [11]) [nM] | inhibition (NCI-H1975 [12]) | Activity (NCI-H1975 [13]) | IC50 (Histone deacetylase 4) [nM] | further results
CC(C)c1cc(C(=O)N(C)c2ccc(NC(=O)CCCCCCCC(=O)NO)cc2)c(O)cc1O | 316 | Dose-dependent effect | > 10000 | 1060 | Active | 3410 | Dose-dependent effect | 1890 | Active | 6400 | 361 | Active | 440 | Active | > 10000 | Active | 400 | Active | Active | > 10000 | Activity (NCI-H1975 [14]): Active
CC(C)c1cc(C(=O)N(C)c2ccc(NC(=O)CCCCCCC(=O)NO)cc2)c(O)cc1O | 40 | Dose-dependent effect | > 10000 | 830 | Active | 422 | Dose-dependent effect | 3610 | Active | > 10000 | 195 | Active | 770 | Active | 2670 | Active | 690 | Active | Active | > 10000 | Activity (NCI-H1975 [14]): Active
